Biological target: Human integrin αvβ3 receptor (Homo sapiens, UniProt P05106+P06756)
Format: binding
Conditions: for IC50: SD; for increase of IC50 compared to the free ligand 1: αvβ3, biotinylated vitronectin binding, from Table 1
In short: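 Immobilized integrin αvβ3 incubated with test compound at graded concentrations (10−12 to 10−5) together with biotinylated vitronectin (1 μg mL−1); bound vitronectin measured. IC50 taken from the inhibition of vitronectin binding, reported as arithmetic mean ± SD of triplicate determinations.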

Sequence of Human integrin αvβ3 receptor (P06756 31-992 limits assumed): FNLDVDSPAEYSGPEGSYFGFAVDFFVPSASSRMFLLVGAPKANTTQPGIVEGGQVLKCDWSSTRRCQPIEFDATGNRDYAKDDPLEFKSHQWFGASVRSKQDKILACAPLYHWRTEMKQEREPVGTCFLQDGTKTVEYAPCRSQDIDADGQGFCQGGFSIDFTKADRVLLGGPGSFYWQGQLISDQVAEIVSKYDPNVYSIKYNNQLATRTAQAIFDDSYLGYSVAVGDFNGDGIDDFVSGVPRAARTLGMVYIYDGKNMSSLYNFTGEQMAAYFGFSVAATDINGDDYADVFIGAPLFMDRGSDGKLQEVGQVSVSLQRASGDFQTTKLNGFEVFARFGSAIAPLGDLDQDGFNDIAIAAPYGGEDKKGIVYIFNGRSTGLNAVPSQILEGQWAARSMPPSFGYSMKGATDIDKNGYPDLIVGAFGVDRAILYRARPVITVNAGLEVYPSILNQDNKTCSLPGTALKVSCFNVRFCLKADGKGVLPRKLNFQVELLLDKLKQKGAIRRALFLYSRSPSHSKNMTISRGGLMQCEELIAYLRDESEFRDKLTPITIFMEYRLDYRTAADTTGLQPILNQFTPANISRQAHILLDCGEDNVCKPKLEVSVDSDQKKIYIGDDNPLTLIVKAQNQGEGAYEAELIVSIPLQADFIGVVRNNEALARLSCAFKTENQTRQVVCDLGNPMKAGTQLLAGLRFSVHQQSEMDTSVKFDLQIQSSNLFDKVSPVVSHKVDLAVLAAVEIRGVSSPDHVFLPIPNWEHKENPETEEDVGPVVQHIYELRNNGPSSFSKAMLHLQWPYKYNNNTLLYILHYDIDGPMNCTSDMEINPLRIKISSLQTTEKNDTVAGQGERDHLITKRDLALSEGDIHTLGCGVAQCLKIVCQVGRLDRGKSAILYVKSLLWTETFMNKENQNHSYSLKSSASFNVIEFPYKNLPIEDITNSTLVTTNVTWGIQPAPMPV
Sequence of Human integrin αvβ3 receptor (P05106 27-718 limits assumed): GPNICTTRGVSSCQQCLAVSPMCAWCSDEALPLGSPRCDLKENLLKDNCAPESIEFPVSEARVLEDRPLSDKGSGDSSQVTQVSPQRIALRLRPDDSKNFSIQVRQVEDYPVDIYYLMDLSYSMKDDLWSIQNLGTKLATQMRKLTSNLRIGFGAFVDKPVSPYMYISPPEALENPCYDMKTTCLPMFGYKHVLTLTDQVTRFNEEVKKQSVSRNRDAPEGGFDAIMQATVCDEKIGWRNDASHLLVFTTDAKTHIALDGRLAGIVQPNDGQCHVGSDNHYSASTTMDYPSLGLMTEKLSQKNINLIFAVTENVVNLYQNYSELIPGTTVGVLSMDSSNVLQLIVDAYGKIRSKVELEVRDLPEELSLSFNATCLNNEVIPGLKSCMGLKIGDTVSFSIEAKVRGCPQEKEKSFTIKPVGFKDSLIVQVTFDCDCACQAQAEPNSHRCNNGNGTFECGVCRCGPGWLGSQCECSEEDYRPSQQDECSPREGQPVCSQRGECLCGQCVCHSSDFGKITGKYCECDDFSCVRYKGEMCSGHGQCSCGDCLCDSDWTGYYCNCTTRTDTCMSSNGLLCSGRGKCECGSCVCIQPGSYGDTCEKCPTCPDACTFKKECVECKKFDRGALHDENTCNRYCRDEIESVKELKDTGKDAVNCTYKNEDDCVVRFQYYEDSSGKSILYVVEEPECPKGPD

Compound | IC50 | increase of IC50 compared to the free ligand 1
CC(=O)O[C@H]1C(=O)[C@@]2(C)[C@H]([C@H](OC(=O)c3ccccc3)[C@]3(O)C[C@H](OC(=O)[C@H](OC(=O)N(C)CCN(C)C(=O)OCc4ccc(NC(=O)[C@H](C)NC(=O)[C@@H](NC(=O)CCc5cn(CCOCCOCCOCCOCC(=O)NCc6ccc(CN7C(=O)[C@H]8CC(=O)N[C@@H](CCCNC(=N)N)C(=O)NCC(=O)N[C@@H](CC(=O)O)C(=O)NC[C@H]7C(=O)N8)cc6)nn5)C(C)C)cc4)[C@@H](NC(=O)c4ccccc4)c4ccccc4)C(C)=C1C3(C)C)[C@]1(OC(C)=O)CO[C@@H]1C[C@@H]2O [compound 5, cyclo[DKP‐RGD]‐Val‐Ala‐PTX (aliphatic scaffold)] | 14.8 ± 3.9 nM | 3 fold
CC(=O)O[C@H]1C(=O)[C@@]2(C)[C@H]([C@H](OC(=O)c3ccccc3)[C@]3(O)C[C@H](OC(=O)[C@H](OC(=O)N(C)CCN(C)C(=O)OCc4ccc(NC(=O)[C@H](C)NC(=O)[C@@H](NC(=O)c5ccc(OCc6cn(CCOCCOCCOCCOCC(=O)NCc7ccc(CN8C(=O)[C@H]9CC(=O)N[C@@H](CCCNC(=N)N)C(=O)NCC(=O)N[C@@H](CC(=O)O)C(=O)NC[C@H]8C(=O)N9)cc7)nn6)cc5)C(C)C)cc4)[C@@H](NC(=O)c4ccccc4)c4ccccc4)C(C)=C1C3(C)C)[C@]1(OC(C)=O)CO[C@@H]1C[C@@H]2O [compound 6, cyclo[DKP‐RGD]‐Val‐Ala‐PTX (aromatic scaffold)] | 27.3 ± 9.8 nM | 6 fold
CC(=O)O[C@H]1C(=O)[C@@]2(C)[C@H]([C@H](OC(=O)c3ccccc3)[C@]3(O)C[C@H](OC(=O)[C@H](OC(=O)N(C)CCN(C)C(=O)OCc4ccc(NC(=O)[C@H](C)NC(=O)[C@@H](NC(=O)Cc5cc(OCc6cn(CCOCCOCCOCCOCC(=O)NCc7ccc(CN8C(=O)[C@H]9CC(=O)N[C@@H](CCCNC(=N)N)C(=O)NCC(=O)N[C@@H](CC(=O)O)C(=O)NC[C@H]8C(=O)N9)cc7)nn6)cc(OCc6cn(CCOCCOCCOCCOCC(=O)NCc7ccc(CN8C(=O)[C@H]9CC(=O)N[C@@H](CCCNC(=N)N)C(=O)NCC(=O)N[C@@H](CC(=O)O)C(=O)NC[C@H]8C(=O)N9)cc7)nn6)c5)C(C)C)cc4)[C@@H](NC(=O)c4ccccc4)c4ccccc4)C(C)=C1C3(C)C)[C@]1(OC(C)=O)CO[C@@H]1C[C@@H]2O [compound 7, (cyclo[DKP‐RGD])2‐Val‐Ala‐PTX] | 4 ± 0.1 nM | 
CC(=O)O[C@H]1C(=O)[C@@]2(C)[C@H]([C@H](OC(=O)c3ccccc3)[C@]3(O)C[C@H](OC(=O)[C@H](OC(=O)N(C)CCN(C)C(=O)OCc4ccc(NC(=O)[C@H](C)NC(=O)[C@@H](NC(=O)Cc5cc(OCCNC(=O)Cc6cc(OCc7cn(CCOCCOCCOCCOCC(=O)NCc8ccc(CN9C(=O)[C@H]%10CC(=O)N[C@@H](CCCNC(=N)N)C(=O)NCC(=O)N[C@@H](CC(=O)O)C(=O)NC[C@H]9C(=O)N%10)cc8)nn7)cc(OCc7cn(CCOCCOCCOCCOCC(=O)NCc8ccc(CN9C(=O)[C@H]%10CC(=O)N[C@@H](CCCNC(=N)N)C(=O)NCC(=O)N[C@@H](CC(=O)O)C(=O)NC[C@H]9C(=O)N%10)cc8)nn7)c6)cc(OCCNC(=O)c6ccc(OCc7cn(CCOCCOCCOCCOCC(=O)NCc8ccc(CN9C(=O)[C@H]%10CC(=O)N[C@@H](CCCNC(=N)N)C(=O)NCC(=O)N[C@@H](CC(=O)O)C(=O)NC[C@H]9C(=O)N%10)cc8)nn7)cc6)c5)C(C)C)cc4)[C@@H](NC(=O)c4ccccc4)c4ccccc4)C(C)=C1C3(C)C)[C@]1(OC(C)=O)CO[C@@H]1C[C@@H]2O [compound 8, (cyclo[DKP‐RGD])3‐Val‐Ala‐PTX] | 1.2 ± 0.5 nM | 
CC(=O)O[C@H]1C(=O)[C@@]2(C)[C@H]([C@H](OC(=O)c3ccccc3)[C@]3(O)C[C@H](OC(=O)[C@H](OC(=O)N(C)CCN(C)C(=O)OCc4ccc(NC(=O)[C@H](C)NC(=O)[C@@H](NC(=O)Cc5cc(OCCNC(=O)Cc6cc(OCc7cn(CCOCCOCCOCCOCC(=O)NCc8ccc(CN9C(=O)[C@H]%10CC(=O)N[C@@H](CCCNC(=N)N)C(=O)NCC(=O)N[C@@H](CC(=O)O)C(=O)NC[C@H]9C(=O)N%10)cc8)nn7)cc(OCc7cn(CCOCCOCCOCCOCC(=O)NCc8ccc(CN9C(=O)[C@H]%10CC(=O)N[C@@H](CCCNC(=N)N)C(=O)NCC(=O)N[C@@H](CC(=O)O)C(=O)NC[C@H]9C(=O)N%10)cc8)nn7)c6)cc(OCCNC(=O)Cc6cc(OCc7cn(CCOCCOCCOCCOCC(=O)NCc8ccc(CN9C(=O)[C@H]%10CC(=O)N[C@@H](CCCNC(=N)N)C(=O)NCC(=O)N[C@@H](CC(=O)O)C(=O)NC[C@H]9C(=O)N%10)cc8)nn7)cc(OCc7cn(CCOCCOCCOCCOCC(=O)NCc8ccc(CN9C(=O)[C@H]%10CC(=O)N[C@@H](CCCNC(=N)N)C(=O)NCC(=O)N[C@@H](CC(=O)O)C(=O)NC[C@H]9C(=O)N%10)cc8)nn7)c6)c5)C(C)C)cc4)[C@@H](NC(=O)c4ccccc4)c4ccccc4)C(C)=C1C3(C)C)[C@]1(OC(C)=O)CO[C@@H]1C[C@@H]2O [compound 9, (cyclo[DKP‐RGD])4‐Val‐Ala‐PTX] | 1.3 ± 0.3 nM | 
